≈ marks a conversion by molar mass, not a printed value. Blank lines part the entries; values can stand above or below the molecule they belong to. Calls of active or inactive are those of the source. The calls are words filed in the database; no cut-off is given here.
Legend:
[1] = biological target: Voltage-dependent T-type calcium channel subunit alpha-1H (Homo sapiens) (UniProt O95180); assay: Inhibition of human Cav3.2 channel expressed in CHO cells at 20.4 +/- 2.4 uM by patch clamp assay; type: cell-based
Sequence of Voltage-dependent T-type calcium channel subunit alpha-1H (Homo sapiens) (O95180 whole entry, canonical isoform): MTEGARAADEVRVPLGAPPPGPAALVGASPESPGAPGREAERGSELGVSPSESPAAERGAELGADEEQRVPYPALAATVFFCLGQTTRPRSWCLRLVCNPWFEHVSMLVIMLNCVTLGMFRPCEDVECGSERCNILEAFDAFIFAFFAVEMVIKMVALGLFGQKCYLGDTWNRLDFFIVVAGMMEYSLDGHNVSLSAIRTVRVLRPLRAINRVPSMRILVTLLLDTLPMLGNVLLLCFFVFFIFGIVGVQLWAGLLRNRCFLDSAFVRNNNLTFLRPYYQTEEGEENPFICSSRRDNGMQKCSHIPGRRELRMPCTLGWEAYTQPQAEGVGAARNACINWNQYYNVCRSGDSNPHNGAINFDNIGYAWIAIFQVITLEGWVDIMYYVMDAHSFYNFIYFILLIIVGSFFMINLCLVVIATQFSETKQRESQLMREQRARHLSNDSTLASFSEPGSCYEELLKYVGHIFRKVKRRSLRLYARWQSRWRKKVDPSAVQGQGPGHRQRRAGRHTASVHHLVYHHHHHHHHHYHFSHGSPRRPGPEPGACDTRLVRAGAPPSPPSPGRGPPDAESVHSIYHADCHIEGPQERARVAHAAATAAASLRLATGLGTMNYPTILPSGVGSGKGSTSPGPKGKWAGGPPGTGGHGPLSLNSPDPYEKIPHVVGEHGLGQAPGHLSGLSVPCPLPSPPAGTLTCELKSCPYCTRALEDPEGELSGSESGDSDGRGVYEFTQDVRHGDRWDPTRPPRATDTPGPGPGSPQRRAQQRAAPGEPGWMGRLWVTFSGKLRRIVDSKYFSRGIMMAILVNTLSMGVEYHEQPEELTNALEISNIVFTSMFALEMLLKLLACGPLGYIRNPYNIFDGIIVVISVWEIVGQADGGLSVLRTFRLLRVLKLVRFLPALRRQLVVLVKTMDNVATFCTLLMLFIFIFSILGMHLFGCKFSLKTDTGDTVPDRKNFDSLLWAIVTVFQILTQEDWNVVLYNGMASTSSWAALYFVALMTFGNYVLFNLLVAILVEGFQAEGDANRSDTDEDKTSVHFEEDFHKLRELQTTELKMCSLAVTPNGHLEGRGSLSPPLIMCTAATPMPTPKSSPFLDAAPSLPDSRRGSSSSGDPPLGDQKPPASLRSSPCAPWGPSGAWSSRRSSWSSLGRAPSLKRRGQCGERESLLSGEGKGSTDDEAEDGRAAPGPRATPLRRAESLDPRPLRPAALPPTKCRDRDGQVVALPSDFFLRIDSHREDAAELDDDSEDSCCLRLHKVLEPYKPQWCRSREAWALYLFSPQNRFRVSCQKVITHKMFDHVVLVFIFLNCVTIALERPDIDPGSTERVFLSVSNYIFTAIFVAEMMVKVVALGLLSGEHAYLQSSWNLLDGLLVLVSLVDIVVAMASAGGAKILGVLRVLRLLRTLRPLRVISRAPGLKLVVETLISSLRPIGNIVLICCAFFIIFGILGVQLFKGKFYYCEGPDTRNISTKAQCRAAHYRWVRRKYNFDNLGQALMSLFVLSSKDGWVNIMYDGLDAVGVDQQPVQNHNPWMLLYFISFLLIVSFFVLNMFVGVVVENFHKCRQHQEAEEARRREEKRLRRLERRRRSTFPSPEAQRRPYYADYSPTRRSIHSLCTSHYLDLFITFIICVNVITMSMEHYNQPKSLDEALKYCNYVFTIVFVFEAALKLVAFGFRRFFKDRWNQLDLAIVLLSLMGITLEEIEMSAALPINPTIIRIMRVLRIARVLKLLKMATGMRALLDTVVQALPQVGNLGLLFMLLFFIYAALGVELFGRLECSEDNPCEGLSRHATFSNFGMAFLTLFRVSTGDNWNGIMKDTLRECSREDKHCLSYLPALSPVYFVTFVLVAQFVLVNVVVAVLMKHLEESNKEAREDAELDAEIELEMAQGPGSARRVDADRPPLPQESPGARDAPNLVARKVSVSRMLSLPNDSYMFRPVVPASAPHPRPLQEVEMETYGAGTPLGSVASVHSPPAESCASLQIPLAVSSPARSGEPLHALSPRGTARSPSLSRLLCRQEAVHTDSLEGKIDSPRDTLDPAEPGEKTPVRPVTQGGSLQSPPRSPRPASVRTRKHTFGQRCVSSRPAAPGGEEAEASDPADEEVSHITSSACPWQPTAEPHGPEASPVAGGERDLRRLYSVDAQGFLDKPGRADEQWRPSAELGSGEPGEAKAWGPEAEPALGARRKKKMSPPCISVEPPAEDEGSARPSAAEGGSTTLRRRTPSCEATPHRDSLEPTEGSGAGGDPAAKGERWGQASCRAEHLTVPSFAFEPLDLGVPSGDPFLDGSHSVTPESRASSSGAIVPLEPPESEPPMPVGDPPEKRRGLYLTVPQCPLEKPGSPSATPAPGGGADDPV

[2] = biological target: T1, Phosphatidylinositol 4,5-bisphosphate 3-kinase catalytic subunit delta isoform (Homo sapiens, UniProt O00329); assay: Inhibition of human recombinant PI3Kdelta assessed as PIP3 production by AlphaScreen assay
T1 sequence (O00329 whole entry): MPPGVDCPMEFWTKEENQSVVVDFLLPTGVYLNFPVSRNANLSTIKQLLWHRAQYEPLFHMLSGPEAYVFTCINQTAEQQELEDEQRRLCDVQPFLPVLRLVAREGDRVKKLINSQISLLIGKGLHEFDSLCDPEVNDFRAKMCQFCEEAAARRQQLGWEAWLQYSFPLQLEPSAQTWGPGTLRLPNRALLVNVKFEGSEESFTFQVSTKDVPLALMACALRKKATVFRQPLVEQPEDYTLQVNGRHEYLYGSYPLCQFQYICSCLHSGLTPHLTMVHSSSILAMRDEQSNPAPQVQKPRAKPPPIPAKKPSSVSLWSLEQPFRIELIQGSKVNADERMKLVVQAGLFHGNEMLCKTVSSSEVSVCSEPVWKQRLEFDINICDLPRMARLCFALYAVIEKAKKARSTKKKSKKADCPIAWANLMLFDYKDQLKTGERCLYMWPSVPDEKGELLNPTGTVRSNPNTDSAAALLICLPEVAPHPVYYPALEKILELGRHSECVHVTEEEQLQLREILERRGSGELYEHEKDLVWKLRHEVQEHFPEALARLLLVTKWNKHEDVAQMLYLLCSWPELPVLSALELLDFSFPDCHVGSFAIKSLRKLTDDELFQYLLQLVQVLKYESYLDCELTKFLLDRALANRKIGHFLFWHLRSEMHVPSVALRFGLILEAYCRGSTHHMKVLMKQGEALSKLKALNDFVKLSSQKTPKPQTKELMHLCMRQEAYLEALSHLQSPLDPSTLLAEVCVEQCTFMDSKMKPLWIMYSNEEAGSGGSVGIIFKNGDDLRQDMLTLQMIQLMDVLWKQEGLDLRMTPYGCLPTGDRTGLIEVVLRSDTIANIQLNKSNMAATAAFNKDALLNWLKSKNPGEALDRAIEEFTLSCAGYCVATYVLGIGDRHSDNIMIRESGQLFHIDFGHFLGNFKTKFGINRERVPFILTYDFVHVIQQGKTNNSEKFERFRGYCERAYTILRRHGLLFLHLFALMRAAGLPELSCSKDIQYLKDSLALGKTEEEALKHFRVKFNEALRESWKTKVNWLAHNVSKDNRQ

[3] = biological target: Sodium channel protein type 2 subunit alpha (Homo sapiens) (UniProt Q99250); assay: Inhibition of human Nav1.2 channel expressed in CHO cells at 20.4 +/- 2.4 uM by patch clamp assay; type: cell-based
[4] = biological target: Voltage-dependent N-type calcium channel subunit alpha-1B (Homo sapiens) (UniProt Q00975); assay: Inhibition of human Cav2.2 channel expressed in CHO cells at 20.4 +/- 2.4 uM by patch clamp assay; type: cell-based
[5] = Fraction unbound in dog plasma after 18 hrs at 37 degC after 18 hrs; type: ADME, cell-free, Canis lupus familiaris
Summary of the method: (§1)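 Human and dog plasma. Fraction unbound measured by equilibrium dialysis, 18 h at 37 °C, reported as % unbound.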

[6] = biological target: Voltage-gated inwardly rectifying potassium channel KCNH2 (Homo sapiens, UniProt Q12809); assay: Inhibition of human ERG channel expressed in CHO cells at 20.4 +/- 2.4 uM by patch clamp assay; type: cell-based
Canis familiaris [7] = assay: Inhibition of ADP-induced platelet aggregation in iv dosed Beagle dog assessed as bleeding time; type: organism-based, Canis lupus familiaris; details: in vivo
Summary of the method: (§2)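 Anaesthetized dogs in a modified Folts' model. Saline vehicle given first, then consecutive iv doses over 30 min periods (bolus 0.03–1.3 µg/kg plus infusion 0.005–0.24 µg/kg/min). Measured: cyclic flow reductions, bleeding time, blood loss, ex vivo ADP-induced whole blood aggregation (Multiplate), and plasma exposure, related by PKPD.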

[8] = Oral bioavailability in Beagle dog at 2 umol/kg; type: ADME, organism-based, Canis lupus familiaris; details: in vivo
Summary of the method: (§3)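 Fasted male Beagle dogs dosed iv or po (iv N = 5, po N = 4). Plasma concentrations analysed by noncompartmental analysis to give CL, Vss and oral F.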

Canis familiaris [9] = assay: Inhibition of ADP-induced platelet aggregation in iv dosed Beagle dog assessed as blood loss volume; type: organism-based, Canis lupus familiaris; details: in vivo; summary of the method: as §2
[10] = Half life in human hepatocytes at 2 uM by LCMS analysis; type: ADME, cell-based, Hepatocyte
Summary of the method: (§4)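 Test compound incubated with human hepatocytes. Intrinsic clearance and half-life derived from compound disappearance.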

[11] = Solubility of the compound in DMSO/HBSS at pH 7.4; type: physicochemical
Summary of the method: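 Compound from DMSO stock added to HBSS buffer. Solubility measured at pH 7.4.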

CHO = assay: Inhibition of human IKs channel expressed in CHO cells at 20.4 +/- 2.4 uM by patch clamp assay; type: cell-based
[12] = biological target: T2, A-type voltage-gated potassium channel KCND3 (Homo sapiens, UniProt Q9UK17); assay: Inhibition of human Kv4.3 channel expressed in CHO cells at 20.4 +/- 2.4 uM by patch clamp assay; type: cell-based
T2 sequence (Q9UK17 whole entry): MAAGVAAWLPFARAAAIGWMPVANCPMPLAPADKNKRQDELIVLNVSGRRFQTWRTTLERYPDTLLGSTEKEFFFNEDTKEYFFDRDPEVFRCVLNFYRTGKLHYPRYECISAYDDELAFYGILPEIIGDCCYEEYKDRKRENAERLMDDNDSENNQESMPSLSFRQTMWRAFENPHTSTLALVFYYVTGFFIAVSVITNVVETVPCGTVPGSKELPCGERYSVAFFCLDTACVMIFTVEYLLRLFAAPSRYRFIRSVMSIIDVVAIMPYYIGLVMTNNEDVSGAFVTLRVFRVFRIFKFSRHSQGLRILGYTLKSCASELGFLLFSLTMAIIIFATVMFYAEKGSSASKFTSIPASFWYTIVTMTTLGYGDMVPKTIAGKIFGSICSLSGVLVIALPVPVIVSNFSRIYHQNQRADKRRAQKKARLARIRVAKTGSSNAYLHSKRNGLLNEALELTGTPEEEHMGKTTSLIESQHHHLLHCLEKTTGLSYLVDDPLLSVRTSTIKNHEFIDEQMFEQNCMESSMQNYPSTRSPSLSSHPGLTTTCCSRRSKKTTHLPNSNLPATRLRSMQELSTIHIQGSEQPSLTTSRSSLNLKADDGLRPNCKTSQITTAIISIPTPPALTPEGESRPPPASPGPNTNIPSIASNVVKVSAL

[13] = Volume of distribution at steady state in Beagle dog at 1 umol/kg, iv and 2 umol/kg, po; type: ADME, organism-based, Canis lupus familiaris; details: in vivo, read-out: Vdss; summary of the method: as §3
[14] = Antiplatelet activity against human platelet assessed as inhibition of collagen-induced platelet rich plasma aggregation by light transmission aggregometry; type: functional, cell-free
Summary of the method: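 Human platelet rich plasma stimulated with collagen. Aggregation read by light transmission aggregometry in an in-house 96-well plate format.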

[15] = biological target: Phosphatidylinositol 4,5-bisphosphate 3-kinase catalytic subunit gamma isoform (Homo sapiens, UniProt P48736); assay: Inhibition of human recombinant PI3Kgamma assessed as PIP3 production by AlphaScreen assay
[16] = biological target: Sodium channel protein type 5 subunit alpha (Homo sapiens, UniProt Q14524); assay: Inhibition of human Nav1.5 channel expressed in CHO cells at 20.4 +/- 2.4 uM by patch clamp assay; type: cell-based
Canis familiaris [17] = species on record: Canis familiaris; assay: Ex vivo antiplatelet activity in Beagle dog assessed as inhibition of ADP-induced platelet aggregation; type: functional, Canis lupus familiaris; summary of the method: as §2
[18] = Antiplatelet activity against dog platelet assessed as inhibition of ADP-induced whole blood aggregation by impedance aggregometry; details: Canis lupus familiaris
[19] = biological target: Voltage-dependent L-type calcium channel subunit alpha-1C (Homo sapiens, UniProt Q13936); assay: Inhibition of human CACNA1C channel expressed in CHO cells at 20.4 +/- 2.4 uM by patch clamp assay; type: cell-based
Sequence of Voltage-dependent L-type calcium channel subunit alpha-1C (Q13936 whole entry): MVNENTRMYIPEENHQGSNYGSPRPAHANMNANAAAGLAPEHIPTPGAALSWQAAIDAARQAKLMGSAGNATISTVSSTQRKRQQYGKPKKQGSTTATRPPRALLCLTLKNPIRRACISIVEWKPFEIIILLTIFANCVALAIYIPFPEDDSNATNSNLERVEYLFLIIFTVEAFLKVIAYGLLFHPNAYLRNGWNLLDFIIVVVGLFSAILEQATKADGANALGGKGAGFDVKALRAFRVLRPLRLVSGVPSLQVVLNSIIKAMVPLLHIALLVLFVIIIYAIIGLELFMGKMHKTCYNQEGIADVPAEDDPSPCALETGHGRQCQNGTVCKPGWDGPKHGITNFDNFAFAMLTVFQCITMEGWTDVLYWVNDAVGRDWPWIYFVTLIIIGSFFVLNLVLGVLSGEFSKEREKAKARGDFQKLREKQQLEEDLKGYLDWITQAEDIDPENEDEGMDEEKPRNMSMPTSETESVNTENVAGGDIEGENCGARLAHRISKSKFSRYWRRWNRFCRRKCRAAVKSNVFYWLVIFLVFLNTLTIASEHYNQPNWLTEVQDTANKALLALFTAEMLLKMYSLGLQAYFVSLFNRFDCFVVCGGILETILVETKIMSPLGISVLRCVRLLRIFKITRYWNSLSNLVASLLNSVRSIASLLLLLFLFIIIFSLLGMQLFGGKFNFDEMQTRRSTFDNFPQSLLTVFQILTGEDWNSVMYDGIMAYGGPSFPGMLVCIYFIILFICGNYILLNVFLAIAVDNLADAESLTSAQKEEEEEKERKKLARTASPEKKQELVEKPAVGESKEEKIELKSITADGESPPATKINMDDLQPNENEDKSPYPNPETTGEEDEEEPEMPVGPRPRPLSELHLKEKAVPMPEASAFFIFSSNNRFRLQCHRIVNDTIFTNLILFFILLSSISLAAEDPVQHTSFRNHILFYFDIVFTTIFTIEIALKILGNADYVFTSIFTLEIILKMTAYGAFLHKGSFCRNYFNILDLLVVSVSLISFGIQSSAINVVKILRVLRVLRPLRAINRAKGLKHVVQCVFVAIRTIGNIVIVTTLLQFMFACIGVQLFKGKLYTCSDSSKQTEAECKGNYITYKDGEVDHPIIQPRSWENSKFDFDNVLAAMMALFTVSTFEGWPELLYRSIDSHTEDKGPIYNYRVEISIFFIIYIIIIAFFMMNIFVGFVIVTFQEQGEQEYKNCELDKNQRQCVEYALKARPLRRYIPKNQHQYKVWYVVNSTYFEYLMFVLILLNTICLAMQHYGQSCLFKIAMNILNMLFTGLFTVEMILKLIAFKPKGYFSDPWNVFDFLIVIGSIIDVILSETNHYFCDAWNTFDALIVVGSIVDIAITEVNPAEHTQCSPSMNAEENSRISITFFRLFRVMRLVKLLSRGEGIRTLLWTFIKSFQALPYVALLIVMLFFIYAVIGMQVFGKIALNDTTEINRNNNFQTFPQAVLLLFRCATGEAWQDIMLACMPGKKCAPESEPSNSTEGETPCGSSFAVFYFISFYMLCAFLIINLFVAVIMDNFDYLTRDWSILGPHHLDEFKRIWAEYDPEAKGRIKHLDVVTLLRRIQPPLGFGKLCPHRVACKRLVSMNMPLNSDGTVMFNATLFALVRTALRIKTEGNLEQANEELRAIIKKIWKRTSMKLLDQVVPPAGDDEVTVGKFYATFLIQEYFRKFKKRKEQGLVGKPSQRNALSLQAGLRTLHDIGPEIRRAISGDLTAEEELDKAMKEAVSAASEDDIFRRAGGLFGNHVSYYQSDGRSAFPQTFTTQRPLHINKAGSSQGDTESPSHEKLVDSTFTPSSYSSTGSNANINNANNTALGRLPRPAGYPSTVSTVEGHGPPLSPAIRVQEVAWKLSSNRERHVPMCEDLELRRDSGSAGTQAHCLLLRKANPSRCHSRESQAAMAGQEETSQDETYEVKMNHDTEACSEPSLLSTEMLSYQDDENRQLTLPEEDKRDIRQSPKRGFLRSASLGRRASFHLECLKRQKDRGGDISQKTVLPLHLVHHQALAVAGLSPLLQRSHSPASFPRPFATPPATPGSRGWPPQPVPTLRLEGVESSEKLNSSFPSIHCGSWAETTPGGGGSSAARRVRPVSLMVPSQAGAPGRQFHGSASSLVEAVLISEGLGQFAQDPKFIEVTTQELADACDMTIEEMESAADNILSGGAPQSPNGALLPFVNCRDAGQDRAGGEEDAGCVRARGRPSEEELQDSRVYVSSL

[20] = Antiplatelet activity against human platelet assessed as inhibition of ADP-induced whole blood aggregation by impedance aggregometry
[21] = Fraction unbound in human plasma after 18 hrs at 37 degC after 18 hrs; type: ADME, cell-free; summary of the method: as §1
[22] = biological target: Voltage-dependent calcium channel subunit alpha-2/delta-1 (Homo sapiens) (UniProt P54289); assay: Inhibition of human CACNA2D1 channel expressed in CHO cells at 20.4 +/- 2.4 uM by patch clamp assay; type: cell-based
[23] = biological target: Voltage-dependent L-type calcium channel subunit beta-2 (Homo sapiens) (UniProt Q08289); assay: Inhibition of human CACNB2 channel expressed in CHO cells at 20.4 +/- 2.4 uM by patch clamp assay; type: cell-based
Rattus norvegicus = species on record: Rattus norvegicus; assay: Effect on insulin resistance in Sprague-Dawley rat assessed as HOMA-index at maximum compound concentration; type: ADME, organism-based; details: in vivo
Summary of the method: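 Sprague-Dawley rats given compound. Relative HOMA insulin resistance index (plasma glucose × plasma insulin) compared with baseline and related to plasma concentration.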

[24] = Clearance in Beagle dog at 1 umol/kg, iv and 2 umol/kg, po; type: ADME, organism-based, Canis lupus familiaris; details: in vivo; summary of the method: as §3
[25] = Apparent permeability across apical to basolateral side of human Caco2 cells at 10 uM at pH 6.5 by LC-tandem MS analysis; type: ADME, cell-based; details: Caco-2, pH 6.5
Summary of the method: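 Caco-2 monolayers, apical-to-basolateral transport at pH 6.5. Result given as apparent permeability (Papp).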

[26] = Half life in iv dosed healthy volunteers plasma; type: ADME, organism-based; details: human
[27] = Volume of distribution in iv dosed healthy volunteers; type: ADME, organism-based; details: human, in vivo
[28] = Lipophilicity, log D of the compound at pH 7.4 by HPLC method; type: physicochemical; details: buffer
Summary of the method: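 LogD measured experimentally at pH 7.4 by an HPLC method.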

Hepatocyte = assay: Intrinsic clearance in human hepatocytes at 2 uM by LCMS analysis; type: ADME, cell-based; summary of the method: as §4

- inhibition [1]: inactive
- IC50 [2]: 400 nM
- inhibition [3]: inactive
- inhibition [4]: inactive
- fraction unbound at 18 h [5]: 0.42
- fold change (FC) (Canis familiaris [7]): 3.5
- bioavailability [8]: 31%
- fold change (FC) (Canis familiaris [9]): 3.5
- half-life at 2 µM [10]: > 173 min
- solubility [11]: > 1800 µM
- inhibition (INH) [12]: Not Active
- Vd [13]: 1.2 L/kg
- IC50 [14]: 210 nM
- IC50 [15]: 83000 nM
- IC50 [18]: 950 nM
- inhibition (INH) [19]: Not Active
- IC50 [20]: 1200 nM
- fraction unbound at 18 h [21]: 0.26
- inhibition [22]: inactive
- inhibition [23]: inactive
- clearance [24]: 8 mL/min/kg
SMILES: C[C@@H](Oc1ccccc1)c1cc(C(=O)N(C)CCO)cn2c(=O)cc(N3CCOCC3)nc12
- inhibition (INH) [6]: Not Active
- inhibition (CHO): inactive
- inhibition (INH) [16]: Not Active
- EC80 (Canis familiaris [17]): 690 nM
- Activity (Rattus norvegicus): Non-toxic

- fraction unbound at 18 h [5]: 0.1
- Papp A→B at 10 µM [25]: 18 ×10⁻⁶ cm/s
- half-life [26]: 5 min
- half-life at 2 µM [10]: 40 min
- solubility [11]: 100 µM (≈ 40.8 µg/mL)
- Vd [13]: 14 L/kg
- IC50 [14]: 280 nM
- Vd [27]: 40 L
- IC50 [20]: 270 nM
- logD [28]: 0.75
- fraction unbound at 18 h [21]: 0.08
- Intrinsic clearance (CLint) (Hepatocyte): 17.5 µL/min
- clearance [24]: 17 mL/min/kg
SMILES: Cc1cc([C@@H](C)Nc2ccccc2C(=O)O)c2nc(N3CCOCC3)cc(=O)n2c1 [AZD-6482]

From ChEMBL document CHEMBL3352617, “Discovery of 9-(1-phenoxyethyl)-2-morpholino-4-oxo-pyrido[1,2-a]pyrimidine-7-carboxamides as oral PI3Kβ inhibitors, useful as antiplatelet agents” (Bioorg Med Chem Lett, 2014)
